The inhibition is the percentage by which the read-out fell short of the control.

Molecules are shown by their SMILES. Active and inactive are the calls of the source. No cut-off for these calls is given here.

The test system of one test is Microsporum canis. In words: Antimicrobial activity against Microsporum canis at 0.4 umol/mL by broth microdilution method. It is filed as functional, organism-based. In a few lines: (§1)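 Broth dilution in defined medium against clinical isolates of each organism.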
Background: Broth dilution looks for growth in wells or tubes with falling amounts of substance.

Another test deals with Candida albicans. The test can be described thus: Antimicrobial activity against Candida albicans at 0.4 umol/mL by broth microdilution method. It is filed as functional, organism-based. In short, it runs like this: as §1
The subject of a further test is Pseudomonas aeruginosa. The test can be described thus: Antimicrobial activity against Pseudomonas aeruginosa at 0.4 umol/mL by broth microdilution method. It is filed as functional, organism-based. In a few lines: as §1
The test system of a further test is Staphylococcus aureus. In words: Antimicrobial activity against Staphylococcus aureus at 0.4 umol/mL by broth microdilution method. It is filed as functional, organism-based. In short, it runs like this: as §1
A further test concerns Epidermophyton floccosum. The test can be described thus: Antimicrobial activity against Epidermophyton floccosum at 0.4 umol/mL by broth microdilution method. It is filed as functional, organism-based. In a few lines:
as §1

The test system of test [1] is Trichophyton mentagrophytes. In words: Antimicrobial activity against Trichophyton mentagrophytes at 0.4 umol/mL by broth microdilution method. It is filed as functional, organism-based. In a few lines: as §1
In the next test the test system is Human alphaherpesvirus 1. The test can be described thus: Antiviral activity against HSV1 infected in human KB cells assessed as inhibition of virus-induced cytopathic effect after 72 hrs relative to control. It is filed as functional, organism-based. In short, it runs like this: (§2)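 Cell monolayers (18-24 h) infected with 320 CCID50 of virus; compound added within 15 min at half-log dilutions from 1000 to 1 μg/mL. After 72 h at 37 °C, CPE and cytotoxicity scored microscopically (0-4). Virus rating = sum of (control CPE − treated CPE) over drug levels, halved at any level showing toxicity.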
(In general: Protection from cytopathic effect is a common read-out in antiviral testing.)

In the next test the test system is Human respirovirus 3. In words: Antiviral activity against Parainfluenza virus 3 infected in human KB cells assessed as inhibition of virus-induced cytopathic effect after 72 hrs relative to control. It is filed as functional, organism-based. In short, it runs like this: as §2
For test [2], the system named is KB. The test can be described thus: Antiviral activity against Rhinovirus type 13 infected in human KB cells assessed as inhibition of virus-induced cytopathic effect after 72 hrs relative to control. It is filed as functional, cell-based. The settings on record: Human rhinovirus A13. In a few lines: as §2
For test [3], the system named is Escherichia coli. In words: Antimicrobial activity against Escherichia coli at 0.0025 to 0.125 umol/mL by broth microdilution method. It is filed as functional, organism-based. In short, it runs like this: as §1
A further test has as its system Influenza B virus. In words: Antiviral activity against Influenza B virus Lee infected in Swiss-Webster mouse assessed as host mean survival days at 12.5 mg/kg, po qd for 9 days. It is filed as functional, B/Lee/1940.
Test [4] relates to Escherichia coli. In words: Inhibition of Escherichia coli IMP dehydrogenase assessed as ratio of compound concentration for 50% inhibition of enzyme activity to 1.7 to 3 x 10^-5 M of substrate concentration. In a few lines:
(§3)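 Enzymes partially purified from Escherichia coli B. Substrate at 1.7-3.0 × 10^-5 M. Value is the ratio of inhibitor concentration giving 50% inhibition to substrate concentration.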

Test [5] deals with Ehrlich. In words: Inhibition of guanine nucleotide biosynthesis in mouse EAC assessed as [14C]hypoxanthine incorporation at 1 mM after 60 mins by TLC analysis. To be noted: 1 h. It is filed as functional. In a few lines: (§4)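 Ehrlich ascites tumor cells (about 6 × 10^6 cells/mL) preincubated 20 min at 37 °C with or without 1 mM compound. [14C]hypoxanthine (55 μCi/μmol) then added to 0.1 mM final for 60 min. Label in adenine or guanine nucleotides of the acid-soluble fraction measured by TLC; inhibition calculated against untreated cells.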

The subject of test [6] is Escherichia coli. In words: Inhibition of Escherichia coli adenylosuccinate synthetase assessed as ratio of compound concentration for 50% inhibition of enzyme activity to 1.7 to 3 x 10^-5 M of substrate concentration. In short, it runs like this:
as §3

The subject of test [7] is KB. The test can be described thus: Antiviral activity against Adenovirus type 3 infected in human KB cells assessed as inhibition of virus-induced cytopathic effect after 72 hrs relative to control. It is filed as functional, cell-based. The settings on record: Human adenovirus 3. In a few lines:
as §2

The subject of a further test is Vaccinia virus. The test can be described thus: Antiviral activity against Vaccinia virus infected in human KB cells assessed as inhibition of virus-induced cytopathic effect after 72 hrs relative to control. It is filed as functional, organism-based. To be noted: Orthopoxvirus vaccinia. In short, it runs like this:
as §2

For test [8], the system named is Ehrlich. The test can be described thus: Inhibition of adenine nucleotide biosynthesis in mouse EAC assessed as [14C]hypoxanthine incorporation at 1 mM after 60 mins by TLC analysis. The settings on record: 1 h. It is filed as functional. In short, it runs like this:
as §4

Another test has as its system Human alphaherpesvirus 2. The test can be described thus: Antiviral activity against HSV2 infected in human KB cells assessed as inhibition of virus-induced cytopathic effect after 72 hrs relative to control. It is filed as functional, organism-based. In a few lines:
as §2

`C[C@H]1O[C@@H](n2cnc3cc(N)[nH]c(=O)c32)[C@H](O)[C@@H]1O`: the outcome (with Microsporum canis; in the test on Candida albicans; in the test on Pseudomonas aeruginosa; with Staphylococcus aureus; in the test on Epidermophyton floccosum; in [1]) was inactive.

Turning to `CC(=O)Nc1cc2[nH]cnc2c(=O)[nH]1`, the outcome (in the test with Microsporum canis; with Candida albicans; in the test on Pseudomonas aeruginosa; in the test on Staphylococcus aureus; in the test on Epidermophyton floccosum; in test [1]) was inactive.

Consider `C[C@H]1O[C@@H](n2cnc(C(N)=O)c2CC#N)[C@H](O)[C@@H]1O`, for which the result (in the test with Microsporum canis; in the test on Candida albicans; in the test on Pseudomonas aeruginosa; with Staphylococcus aureus; in the test with Epidermophyton floccosum; in test [1]) was inactive.

For `COC(=O)c1ncn([C@@H]2O[C@H](C)[C@@H](OC(C)=O)[C@H]2OC(C)=O)c1CC#N`, the outcome (in the test with Microsporum canis; in the test on Candida albicans; in the test with Pseudomonas aeruginosa; with Staphylococcus aureus; in the test with Epidermophyton floccosum; in test [1]) was inactive.

Turning to `COC(=O)c1c(CC#N)ncn1[C@@H]1O[C@H](C)[C@@H](OC(C)=O)[C@H]1OC(C)=O`, the result (in the test on Microsporum canis; in the test on Candida albicans; in the test on Pseudomonas aeruginosa; with Staphylococcus aureus; with Epidermophyton floccosum; in test [1]) was inactive.

With `Nc1cc2ncn(C3CCCCO3)c2c(=O)[nH]1` (stereo not drawn), the outcome in the test on Human alphaherpesvirus 1 and in the test with KB [2] was Active. For the same compound, the result in the test with Microsporum canis, with Candida albicans, in the test with Pseudomonas aeruginosa, in the test with Staphylococcus aureus, in the test on Human respirovirus 3 and in the test on Epidermophyton floccosum was inactive. For the same compound, the result in [1] was inactive.

For the compound `Nc1cc2ncn([C@@H]3O[C@H](CO)[C@@H](O)[C@H]3O)c2c(=O)[nH]1`, the result in the test on Escherichia coli [3] was Active.

Regarding `COC(=O)c1ncn(C2CCCCO2)c1CC#N` (stereo not drawn), in the test on Influenza B virus, the Time was over 0.3 days. In addition, the outcome (with Microsporum canis; in the test on Candida albicans; with Pseudomonas aeruginosa; in the test with Staphylococcus aureus; with Epidermophyton floccosum; in test [1]) was inactive.

As for `N#CCc1c(C(N)=O)ncn1C1CCCCO1` (stereo not drawn), the outcome (in the test on Microsporum canis; in the test on Candida albicans; in the test with Pseudomonas aeruginosa; in the test with Staphylococcus aureus; in the test with Epidermophyton floccosum; in test [1]) was inactive.

For the compound `Nc1cc2c(ncn2[C@@H]2O[C@H](COP(=O)(O)O)[C@@H](O)[C@H]2O)c(=O)[nH]1`, the values for the Ratio with Escherichia coli [4] and with Escherichia coli [6] were 0.068 and 20, respectively. The inhibition at 1000 µM was 68% in the test with Ehrlich [5] and 18% in the test with Ehrlich [8]. For the same compound, the result with Human alphaherpesvirus 1, with KB [7], in the test with Vaccinia virus, in the test on Human respirovirus 3, in the test on Human alphaherpesvirus 2 and in the test on KB [2] was Active. The outcome (with Microsporum canis; in the test with Candida albicans; in the test with Pseudomonas aeruginosa; in the test on Staphylococcus aureus; in the test with Epidermophyton floccosum; in test [1]) was inactive.

For `COC(=O)c1c(CC#N)ncn1C1CCCCO1` (stereo not drawn), the result (with Microsporum canis; in the test on Candida albicans; in the test with Pseudomonas aeruginosa; in the test on Staphylococcus aureus; with Epidermophyton floccosum; in [1]) was inactive.

Consider `Nc1cc2c(ncn2C2CCCCO2)c(=O)[nH]1` (stereo not drawn), for which the outcome (with Microsporum canis; in the test on Candida albicans; with Pseudomonas aeruginosa; in the test on Staphylococcus aureus; with Epidermophyton floccosum; in test [1]) was inactive.

Take `NC(=O)c1ncn([C@@H]2O[C@H](CO)[C@@H](O)[C@H]2O)n1` [RIBAVIRIN]: the inhibition at 1000 µM was determined as 65% in the test with Ehrlich [5] and 14% in the test with Ehrlich [8]. Moreover, the result in the test with Human alphaherpesvirus 1, in the test on KB [7], with Vaccinia virus, in the test on Human respirovirus 3, in the test on Human alphaherpesvirus 2 and with KB [2] was Active.

For the compound `C1=COCCC1`, the result (in the test on Microsporum canis; in the test with Candida albicans; with Pseudomonas aeruginosa; in the test with Staphylococcus aureus; with Epidermophyton floccosum; in test [1]) was inactive.

As for `CC(=O)OC[C@H]1O[C@@H](n2cnc(C(N)=O)c2CC#N)[C@H](OC(C)=O)[C@@H]1OC(C)=O`, the outcome (in the test on Microsporum canis; in the test on Candida albicans; in the test on Pseudomonas aeruginosa; in the test with Staphylococcus aureus; with Epidermophyton floccosum; in [1]) was inactive.

Take `C[C@H]1O[C@@H](n2cnc3c(=O)[nH]c(N)cc32)[C@H](O)[C@@H]1O`: the result in the test with Human alphaherpesvirus 1 was Active. The result in the test on Microsporum canis, with Candida albicans, in the test on Pseudomonas aeruginosa, in the test on Staphylococcus aureus, in the test on Human respirovirus 3 and in the test with Epidermophyton floccosum was inactive. Besides, the result (in [1]; with KB [2]) was inactive.

In the case of `CC(=O)O[C@@H]1O[C@H](C)[C@@H](OC(C)=O)[C@H]1OC(C)=O`, the result (in the test on Microsporum canis; with Candida albicans; in the test on Pseudomonas aeruginosa; in the test on Staphylococcus aureus; with Epidermophyton floccosum; in test [1]) was inactive.

For the compound `CN(C)/C=N/c1cc2c(ncn2[C@@H]2O[C@H](CO)[C@@H](O)[C@H]2O)c(=O)[nH]1`, the outcome (in the test on Microsporum canis; in the test with Candida albicans; in the test with Pseudomonas aeruginosa; with Staphylococcus aureus; in the test on Epidermophyton floccosum; in test [1]) was inactive.

As to `CC(=O)Nc1cc2c(ncn2[C@@H]2O[C@H](COC(C)=O)[C@@H](OC(C)=O)[C@H]2OC(C)=O)c(=O)[nH]1`, the outcome (with Microsporum canis; in the test on Candida albicans; in the test on Pseudomonas aeruginosa; in the test with Staphylococcus aureus; in the test on Epidermophyton floccosum; in test [1]) was inactive.

(Values after ChEMBL document CHEMBL3244072, “Synthesis and antiviral and enzymatic studies of certain 3-deazaguanines and their imidazolecarboxamide precursors” (J Med Chem, 1978).)
